Hits are enriched below; roughly 6.7% of the tested compounds scored in any of these assays.
CHOP inh = inhibitors of CHOP promoter induction, primary screen, cell-based, unfolded protein response, luciferase reporter. 3.8% of 220,000 active. CHO-K1 CHOP-promoter luciferase, tunicamycin-induced, 15-18 h. inhibition, % at 10 µM. AID 2732, 2010;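 active = compounds that reduced the stress-induced luciferase reporter signal by more than about 70% of percent inhibition, limit read from the data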;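 note: 0% = tunicamycin plus vehicle and 100% = wells without tunicamycin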
PREPL inhibitor = PREPL enzyme inhibitors, primary screen, biochemical, fluorescence polarization; 0.68% of 320,000 active; recombinant PREPL, fluorescence polarization activity-based probe; inhibition, % at 5.96 µM; Prolyl endopeptidase-like (Homo sapiens), Q4J6C6; in the data active = inhibition above about 43%;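 note: 0% = enzyme with DMSO and 100% = wells lacking enzyme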
CSC inhib = cancer stem cell viability inhibitors, primary screen, luminescence | inhibition, % at 7.5 µM | cancer stem cell-like cells viability | AID 2717, 2010 | 1.1% of 300,000 active; in the data active = inhibition above about 75%; tested in HMLE shEcad cells
GRIN3A LBD mod = binders of NR3A ligand-binding domain, primary screen, biophysical, differential scanning fluorimetry, uHTS; Glutamate receptor ionotropic, NMDA 3A (GRIN3A) ligand-binding domain; Tm shift relative to glycine control, % at 25 µM; NR3A LBD differential scanning fluorimetry, Tm shift; 0% = protein alone, 100% = glycine-bound protein; 2.5% of 340,000 active;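 active = melting temperature shift of at least 10% of the positive control shift, at one fixed dose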
T cruzi repl = inhibitors of intracellular T. cruzi growth, primary screen, luminescence, NIH3T3 host cells | 1.4% of 300,000 active | T. cruzi beta-gal in NIH3T3, 90 h | AID 1885, 2009 | inhibition, % (test concentration not listed);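 active = mean inhibition across valid replicates above about 55%, limit read from the data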;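 note: signal also drops with host cell toxicity which is not excluded here; 0% = plate median of DMSO wells and 100% = zero luminescence signal; higher percent means less beta-gal luminescence so fewer parasites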
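Assay system: NIH/3T3 fibroblasts plus reporter T. cruzi. Amount: NIH/3T3 cells, 5,000 per well. Buffer or medium: DMEM, 2% fetal bovine serum. Doses: compound pinned at 50 nL/well, DMSO. Schedule: ≥90 h infection period, 3 h prior cell attachment. Signal: luminescent β-galactosidase signal after 60 min lysis. Read-out: parasite load inhibition, %.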
Beta cell apopt = inhibitors of cytokine-induced beta cell apoptosis, primary screen, luminescence; INS-1E cytokine-induced death, ATP luminescence, 48 h; percent of positive-control rescue, neutral wells zero; protection from apoptosis, % (concentration not given with the values); 0.8% of 300,000 active; AID 435005, 2010;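 active = Every replicate reaches about 75%, or at least half do and their mean reaches it too, limit read from the data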;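 note: 0% = cytokine-treated negative control wells and 100% = positive control rescue; higher means more ATP so stronger rescue from cytokine killing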
* marks the source's active call; other numbers are inactive results; / = no result given.

SMILES | CHOP inh | PREPL inhibitor | CSC inhib | GRIN3A LBD mod | T cruzi repl | Beta cell apopt
COc1ccc(CN2CCCC(N3CCN(c4cccc(Cl)c4)CC3)C2)cc1OC (stereo unspecified) | / | / | -8.7 | 1.1 | 55.7* | 15.6
CCCC(=O)NC(c1ccc2c(c1)OCO2)c1cc(Cl)c2cccnc2c1O (stereo unspecified) | 67.3 | 8.6 | 113.2* | -3.9 | 55.9* | 85.1*
O=C(CN(c1cccc(C(F)(F)F)c1)S(=O)(=O)c1ccccc1)N1CCOCC1 | 10.1 | -5.6 | -11.4 | 1.2 | 0.9 | /
Cc1ccc(COn2c(-c3ccc(Cl)cc3Cl)nc3ncccc32)cc1 | 10.9 | -18.4 | -14.5 | 0.8 | 11.6 | 14.3
COC(=O)c1cc2occc2n1CC(=O)Nc1cc(OC)cc(OC)c1 | 1.2 | 5.3 | 1.7 | 11.3* | 6.7 | -5.9
CC(=O)Oc1ccc(N(C(C)=O)S(=O)(=O)c2cccs2)c2ccccc12 | -48.3 | 16.1 | -3.1 | -0.8 | -5.0 | 92.7*
O=C(CCCCCCCCCCC(=O)NCc1cccnc1)NCc1cccnc1 | 1.0 | -1.2 | 71.7 | -3.7 | -35.7 | 112.1*
Cc1sc2ncnc(N3CCC(C(=O)Nc4ccc(OC(F)F)c(Cl)c4)CC3)c2c1C | / | 22.5 | 63.7 | 10.0* | / | 4.2
O=C(CSc1ccccn1)Nc1nonc1[N+](=O)[O-] | / | 3.4 | / | 1.8 | 22.1 | /
COCCN(C(=O)CCC(=O)Nc1cc(C)on1)C(C(=O)NC1CCCC1)c1ccc(C(C)C)cc1 (stereo unspecified) | / | 3.9 | / | -1.7 | 6.5 | -0.9
CN(C)c1nc(-c2ccccc2)ns1 | -4.8 | 0.3 | -2.3 | -0.1 | -17.0 | -7.7
O=C(c1ccc([N+](=O)[O-])s1)N1CCc2ccccc21 | / | 6.0 | / | -0.2 | 36.5 | -11.6
Cc1cccc(-c2nnc(NC(=O)c3ccco3)s2)c1 | / | 1.7 | -7.7 | 23.7* | -7.0 | -7.4
Cc1cccc2sc(N(CCCN(C)C)C(=O)CN3C(=O)c4ccccc4C3=O)nc12 | 1.4 | -16.8 | -17.0 | -1.3 | 45.4 | 1.2
CN1CCN(c2ccc(S(=O)(=O)N3CCCCC3)cc2NC(=O)COc2ccc(F)cc2)CC1 | / | 9.9 | -3.7 | 2.3 | 64.4* | 9.0
Nc1ccc(C(=O)N/N=C/c2cn(Cc3cccc(F)c3)c3ccccc23)cc1 | / | / | 17.0 | 18.1* | -0.5 | -3.9
Cc1nn(C)c(C)c1CN(C)S(=O)(=O)c1ccc2ccccc2c1 | 51.8 | 13.4 | 5.1 | -0.7 | / | 108.8*
C[C@@H]1CN([C@H](C)CO)C(=O)Cc2cc(NC(=O)Cn3cnnn3)ccc2O[C@@H]1CN(C)Cc1ccc(Cl)c(Cl)c1 | / | 16.1 | 10.4 | -0.6 | / | 1.9
CN(C1CCCCC1)S(=O)(=O)c1ccc(S(=O)(=O)N(CC(=O)Nc2ccccc2)C2CC2)cc1 | 13.8 | -8.0 | -7.5 | -0.9 | 40.1 | 6.3
c1cnc2ccc(C(c3nnnn3C3CCCCC3)N3CCN(C4CCCCC4)CC3)cc2c1 (stereo unspecified) | / | 7.0 | -20.3 | -0.3 | 69.4* | 7.1
CC(C)(O)C(=O)N=Nc1c(O)[nH]c2ccccc12 | -29.9 | 1.5 | -14.4 | 4.4 | 3.4 | 3.5
Nc1ncnc2c1nc(Sc1ccc(Cl)cc1)n2C1OC2COP(=O)(O)O[C@@H]2[C@@H]1O (stereo partly specified) | -15.9 | / | / | / | / | /
O=C(CSc1nnc(-c2n[nH]c3ccccc23)n1-c1ccccc1)Nc1cccc(Cl)c1 | 51.1 | -25.0 | 5.5 | 22.2* | 2.6 | 4.1
CCOC(=O)c1c(-c2ccc(-c3ccccc3)cc2)csc1NC(=O)CCN1CCOCC1 | 34.2 | 39.5 | 105.0* | 4.1 | 13.3 | 16.7
O=S(=O)(Nc1ccccc1N1CCOCC1)c1ccc(Cl)cc1 | / | 13.4 | -10.2 | -1.0 | / | 2.2
Cc1c(O)ccc(C(=O)COc2ccccc2F)c1O | -16.0 | 24.1 | 16.4 | 35.3* | -1.6 | 4.2
